We go through 14 compounds from the M2OR odorant receptor database.

Conditions in all cases: stereoisomer not certain
One test concerns the target T1, UniProt Q8VGC6.
T1 sequence (whole entry): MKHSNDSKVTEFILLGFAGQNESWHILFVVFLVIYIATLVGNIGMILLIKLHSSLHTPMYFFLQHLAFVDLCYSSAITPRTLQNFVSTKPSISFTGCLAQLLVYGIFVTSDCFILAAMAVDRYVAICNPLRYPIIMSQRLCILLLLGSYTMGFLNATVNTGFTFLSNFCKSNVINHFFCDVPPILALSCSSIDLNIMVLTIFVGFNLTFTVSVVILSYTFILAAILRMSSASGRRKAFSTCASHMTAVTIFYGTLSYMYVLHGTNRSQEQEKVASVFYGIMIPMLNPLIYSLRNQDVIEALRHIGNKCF
A digest of the protocol: (§1)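 Assay methods differ from source to source, frequently being transient luciferase assays in mammalian cell lines. For each receptor–molecule pair, the label responsive (active) applies when the original authors judged the measured signal statistically different from baseline, and non-responsive (inactive) applies otherwise.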

A further test deals with T2, UniProt Q8VGD7.
T2 sequence (whole entry): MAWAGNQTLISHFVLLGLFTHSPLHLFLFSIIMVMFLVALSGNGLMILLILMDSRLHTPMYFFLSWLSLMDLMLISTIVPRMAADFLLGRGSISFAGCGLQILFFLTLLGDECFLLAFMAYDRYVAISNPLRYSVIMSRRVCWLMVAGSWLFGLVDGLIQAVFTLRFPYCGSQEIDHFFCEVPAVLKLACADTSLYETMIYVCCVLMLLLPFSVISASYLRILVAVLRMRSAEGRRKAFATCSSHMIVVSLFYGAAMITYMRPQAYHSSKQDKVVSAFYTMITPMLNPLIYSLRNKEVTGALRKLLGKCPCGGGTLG
A digest of the protocol: as §1

Another test deals with T3, UniProt Q8VGH1.
T3 sequence (whole entry): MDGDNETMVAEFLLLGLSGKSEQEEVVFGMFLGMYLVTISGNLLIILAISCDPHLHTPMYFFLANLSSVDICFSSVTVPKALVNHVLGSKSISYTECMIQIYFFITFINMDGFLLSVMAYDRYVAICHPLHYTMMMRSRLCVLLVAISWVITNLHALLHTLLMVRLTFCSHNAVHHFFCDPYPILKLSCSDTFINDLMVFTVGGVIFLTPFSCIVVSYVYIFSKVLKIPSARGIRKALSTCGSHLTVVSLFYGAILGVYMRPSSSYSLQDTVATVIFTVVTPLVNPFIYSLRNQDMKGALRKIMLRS
A digest of the protocol: as §1

Another test concerns the target T4, UniProt Q8VGJ1.
T4 sequence (whole entry): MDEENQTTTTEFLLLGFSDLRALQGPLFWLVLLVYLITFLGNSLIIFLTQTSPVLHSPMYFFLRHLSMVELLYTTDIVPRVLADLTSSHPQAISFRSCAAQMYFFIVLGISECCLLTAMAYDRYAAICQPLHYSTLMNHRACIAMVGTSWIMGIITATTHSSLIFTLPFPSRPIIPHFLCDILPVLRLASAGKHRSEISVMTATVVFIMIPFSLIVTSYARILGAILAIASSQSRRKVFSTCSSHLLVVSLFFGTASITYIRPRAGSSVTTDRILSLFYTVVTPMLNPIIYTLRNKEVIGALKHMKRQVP
Put shortly:
as §1

A further test deals with T5, UniProt Q8VGJ3.
T5 sequence (whole entry): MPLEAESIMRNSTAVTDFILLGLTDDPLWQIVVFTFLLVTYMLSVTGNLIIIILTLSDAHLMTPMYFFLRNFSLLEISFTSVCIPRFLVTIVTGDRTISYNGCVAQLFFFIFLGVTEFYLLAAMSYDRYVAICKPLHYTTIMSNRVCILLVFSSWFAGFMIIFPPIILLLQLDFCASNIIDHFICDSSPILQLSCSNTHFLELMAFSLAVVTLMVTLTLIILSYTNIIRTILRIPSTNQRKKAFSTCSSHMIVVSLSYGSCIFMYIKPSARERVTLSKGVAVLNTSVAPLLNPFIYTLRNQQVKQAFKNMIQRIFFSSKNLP
A digest of the protocol: as §1

The next test addresses T6, UniProt Q8VGJ5.
T6 sequence (whole entry): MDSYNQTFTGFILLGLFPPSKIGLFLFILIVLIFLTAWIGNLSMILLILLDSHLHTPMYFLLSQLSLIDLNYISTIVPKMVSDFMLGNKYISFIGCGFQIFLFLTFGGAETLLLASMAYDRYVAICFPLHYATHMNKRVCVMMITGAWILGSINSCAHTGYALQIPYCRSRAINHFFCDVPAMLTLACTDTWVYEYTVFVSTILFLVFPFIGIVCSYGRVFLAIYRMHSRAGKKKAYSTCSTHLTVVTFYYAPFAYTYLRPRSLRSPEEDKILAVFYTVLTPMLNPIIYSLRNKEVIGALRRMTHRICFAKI
A digest of the protocol: as §1

The target of the next test is T7, UniProt Q8VGL0.
T7 sequence (whole entry): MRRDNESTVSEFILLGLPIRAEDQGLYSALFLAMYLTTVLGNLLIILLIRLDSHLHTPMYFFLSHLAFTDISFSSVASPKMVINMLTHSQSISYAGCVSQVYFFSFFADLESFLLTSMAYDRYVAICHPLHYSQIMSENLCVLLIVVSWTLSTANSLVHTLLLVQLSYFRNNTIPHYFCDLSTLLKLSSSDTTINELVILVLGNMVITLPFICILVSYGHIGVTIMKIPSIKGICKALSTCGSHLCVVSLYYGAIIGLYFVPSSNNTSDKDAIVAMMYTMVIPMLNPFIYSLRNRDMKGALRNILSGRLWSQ
Put shortly:
as §1

The target of the next test is T8, UniProt Q8VGL7.
T8 sequence (whole entry): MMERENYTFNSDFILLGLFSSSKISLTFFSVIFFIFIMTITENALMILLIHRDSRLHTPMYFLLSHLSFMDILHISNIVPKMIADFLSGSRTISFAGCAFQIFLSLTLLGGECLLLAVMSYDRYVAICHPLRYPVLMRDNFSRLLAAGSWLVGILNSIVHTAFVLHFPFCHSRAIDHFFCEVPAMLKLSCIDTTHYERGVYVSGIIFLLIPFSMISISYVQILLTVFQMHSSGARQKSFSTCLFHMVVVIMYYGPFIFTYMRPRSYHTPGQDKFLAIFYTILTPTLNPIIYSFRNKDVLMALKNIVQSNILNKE
A digest of the protocol:
as §1

With `CCCCC(=O)O`, the “odorant receptor agonist call” value with UniProt Q8VGC6, with UniProt Q8VGD7, with UniProt Q8VGH1, in the test with UniProt Q8VGJ1, with UniProt Q8VGJ3 and with UniProt Q8VGJ5 was “inactive” throughout. Moreover, the “odorant receptor agonist call” value with UniProt Q8VGL0 and with UniProt Q8VGL7 was “inactive” throughout.
In the case of `CCCCCCCCCCO`, the “odorant receptor agonist call” value with UniProt Q8VGC6 was “active”. Further, the “odorant receptor agonist call” value in the test with UniProt Q8VGD7, with UniProt Q8VGH1, with UniProt Q8VGJ1, in the test with UniProt Q8VGJ3, with UniProt Q8VGJ5 and with UniProt Q8VGL0 was “inactive” throughout. The “odorant receptor agonist call” value with UniProt Q8VGL7 is “inactive”.
Consider `CCCCOC(=O)C(C)OC(=O)CCC` (centres undefined), for which the “odorant receptor agonist call” value with UniProt Q8VGC6, in the test with UniProt Q8VGD7, with UniProt Q8VGH1, with UniProt Q8VGJ1, with UniProt Q8VGJ5 and with UniProt Q8VGL0 was “inactive” each time. For the same compound, the “odorant receptor agonist call” value with UniProt Q8VGL7 is “inactive”.
In the case of `C=CC(C)=CCC=C(C)CCC=C(C)C`, the “odorant receptor agonist call” value with UniProt Q8VGC6, with UniProt Q8VGJ3 and with UniProt Q8VGL0 was “inactive” each time.
As for `CC12CCC(CC1=O)C2(C)C` (centres undefined), the “odorant receptor agonist call” value with UniProt Q8VGC6, in the test with UniProt Q8VGH1, with UniProt Q8VGJ1, with UniProt Q8VGJ3, with UniProt Q8VGJ5 and with UniProt Q8VGL7 was “inactive” each time. The “odorant receptor agonist call” value in the test with UniProt Q8VGD7 and with UniProt Q8VGL0 was “active” in each case.
With `CCCC(C)C(=O)OCC` (centres undefined), the “odorant receptor agonist call” value with UniProt Q8VGC6, with UniProt Q8VGJ3 and with UniProt Q8VGL0 was “inactive” each time.
Take `C=C(C)C1CCC(C)C(=O)C1` (centres undefined): the “odorant receptor agonist call” value with UniProt Q8VGC6, in the test with UniProt Q8VGJ5 and with UniProt Q8VGL0 was “active” each time. Also, the “odorant receptor agonist call” value in the test with UniProt Q8VGD7, with UniProt Q8VGH1, with UniProt Q8VGJ1, with UniProt Q8VGJ3 and with UniProt Q8VGL7 was “inactive” each time.
Take `CC(CC=O)CCCC(C)(C)O` (centres undefined): the “odorant receptor agonist call” value in the test with UniProt Q8VGC6, in the test with UniProt Q8VGJ3 and with UniProt Q8VGL0 was “inactive” in each case.
`CCCCCCOC(C)=O`: the “odorant receptor agonist call” value with UniProt Q8VGC6, in the test with UniProt Q8VGD7, with UniProt Q8VGH1, with UniProt Q8VGJ1, with UniProt Q8VGJ3 and with UniProt Q8VGJ5 was “inactive” in each case. Besides, the “odorant receptor agonist call” value in the test with UniProt Q8VGL0 and in the test with UniProt Q8VGL7 was “inactive” each time.
Take `CCCCCO`: the “odorant receptor agonist call” value in the test with UniProt Q8VGC6, in the test with UniProt Q8VGD7, with UniProt Q8VGH1, with UniProt Q8VGJ1, in the test with UniProt Q8VGJ5 and with UniProt Q8VGL0 was “inactive” in each case. The “odorant receptor agonist call” value with UniProt Q8VGL7 is “inactive”.
Turning to `CCCCCOC(=O)CC`, the “odorant receptor agonist call” value in the test with UniProt Q8VGC6, in the test with UniProt Q8VGJ3 and with UniProt Q8VGL0 was “inactive” each time.
On to `CCC(C(=O)O)c1ccccc1` (centres undefined), for which the “odorant receptor agonist call” value in the test with UniProt Q8VGC6, with UniProt Q8VGD7, in the test with UniProt Q8VGH1, with UniProt Q8VGJ1, with UniProt Q8VGJ5 and in the test with UniProt Q8VGL0 was “inactive” throughout. Moreover, the “odorant receptor agonist call” value in the test with UniProt Q8VGL7 was “inactive”.
Regarding `CCCC(=O)C(C)=O`, the “odorant receptor agonist call” value with UniProt Q8VGC6, with UniProt Q8VGD7, with UniProt Q8VGH1, with UniProt Q8VGJ1, with UniProt Q8VGJ3 and in the test with UniProt Q8VGJ5 was “inactive” each time. Also, the “odorant receptor agonist call” value with UniProt Q8VGL0 and with UniProt Q8VGL7 was “inactive” each time.
With `CC(C)=CCCC(C)=CCO`, in the test with UniProt Q8VGC6, the “odorant receptor agonist call” value was “active”. Moreover, the “odorant receptor agonist call” value with UniProt Q8VGD7, in the test with UniProt Q8VGH1, with UniProt Q8VGJ1, with UniProt Q8VGJ3, with UniProt Q8VGJ5 and with UniProt Q8VGL0 was “inactive” throughout. Moreover, the “odorant receptor agonist call” value with UniProt Q8VGL7 is “inactive”.
